Assay results collected from several papers.
Compare with care: the assays were run in different laboratories.
HTR1E: 5-hydroxytryptamine receptor 1E (HTR1E, Homo sapiens, UniProt P28566)
BACE1: Beta-secretase 1 (BACE1, Homo sapiens, UniProt P56817)

The Kd of `Cc1c2oc3c(C)ccc(C(=O)N[C@@H]4C(=O)N[C@H](C(C)C)C(=O)N5CCC[C@H]5C(=O)N(C)CC(=O)N(C)[C@@H](C(C)C)C(=O)O[C@@H]4C)c3nc-2c(C(=O)N[C@@H]2C(=O)N[C@H](C(C)C)C(=O)N3CCC[C@H]3C(=O)N(C)CC(=O)N(C)[C@@H](C(C)C)C(=O)O[C@@H]2C)c(N)c1=O` is reported as 0.235 µM (Palmitoyl-protein thioesterase 1 (Homo sapiens, UniProt P50897); binding; MST).
The IC50 of `C=CC(=O)N[C@H]1C=C(C)c2c(-c3cnc4ccccc4c3)c3c(N)ncnc3n2C1` is reported as 0.0011 µM (Epidermal growth factor receptor (EGFR, Homo sapiens, UniProt P00533, L858R/T790M); enzyme activity; inhibitor).
The IC50 of `CNC(=O)c1ccc(-c2cnn3ccc(C(=O)N(C)c4ccc(Cl)c(C(=O)OC)c4)cc23)cc1` is reported as over 30 µM (Wee1-like protein kinase (WEE1, Homo sapiens, UniProt P30291); enzyme activity; inhibitor).
For `O=C(O)C(F)(F)C(F)(F)C(F)(F)C(F)(F)C(F)(F)C(F)(F)C(F)(F)F`, the IC50 was at least 50 µM (Aldo-keto reductase family 1 member C4 (AKR1C4, Homo sapiens, UniProt P17516); enzyme activity; inhibitor).
For `CC[C@H](C)[C@H](NC(=O)[C@H](CO)NC(=O)CNC(=O)[C@@H](NC(=O)[C@@H](NC(=O)[C@@H](NC(=O)CN)[C@@H](C)O)C(C)C)[C@@H](C)O)C(=O)N[C@@H](CC(C)C)C(=O)N[C@H](C(=O)N1CCC[C@H]1C(=O)N[C@H](C(=O)N[C@@H](CC(=O)O)C(=O)N[C@@H](Cc1ccc(O)cc1)C(=O)NCC(=O)N[C@H]1CSSC[C@@H](C(=O)N[C@@H](CO)C(=O)N[C@H](C(=O)N[C@@H](C)C(=O)N[C@@H](CCSC)C(=O)N[C@@H](Cc2ccc(O)cc2)C(=O)NCC(=O)NCC(=O)N[C@H](C(=O)N[C@H](C(=O)N[C@@H](CC(=O)O)C(=O)N2CCC[C@H]2C(=O)N[C@H](C(=O)N[C@@H](CCCNC(=N)N)C(=O)N[C@@H](Cc2ccccc2)C(=O)N2CCC[C@H]2C(=O)N[C@@H](CC(N)=O)C(=O)N[C@@H](C)C(=O)N[C@@H](Cc2c[nH]c3ccccc23)C(=O)N[C@@H](CCCNC(=N)N)C(=O)N[C@@H](CCC(=O)O)C(=O)N[C@@H](CC(C)C)C(=O)O)[C@@H](C)CC)[C@@H](C)CC)C(C)C)C(C)C)NC(=O)[C@H](CC(C)C)NC(=O)[C@H](Cc2ccccc2)NC(=O)[C@@H]2CCCN2C(=O)[C@H](CC(N)=O)NC(=O)[C@H](Cc2ccccc2)NC1=O)[C@@H](C)CC)[C@@H](C)O`, the IC50 was over 100 µM (Neutrophil elastase (ELANE, Homo sapiens, UniProt P08246); enzyme activity; inhibitor).
The IC50 of `COC(=O)c1cc(N(C)C(=O)c2ccn3ncc(-c4ccc(C(=O)O)cc4)c3c2)ccc1Cl` is reported as over 30 µM (Epidermal growth factor receptor (EGFR, Homo sapiens, UniProt P00533); enzyme activity; inhibitor).
The EC50 of `CCN(CC)C(=O)N[C@H]1C[C@@H]2c3cccc4[nH]cc(c34)C[C@H]2N(C)C1` is reported as 1.81 µM (HTR1E; G protein activation; agonist; BRET).
The IC50 of `CNC(=O)c1ccc(-c2cnn3ccc(C(=O)N(C)c4ccc(Cl)c(C(=O)O)c4)cc23)cc1` is reported as over 30 µM (Non-receptor tyrosine-protein kinase TYK2 (TYK2, Homo sapiens, UniProt P29597); enzyme activity; inhibitor).
For `COc1cccc(C=NNC(=O)c2cc(-c3cn(C)c4ccccc34)on2)c1OC`, the IC50 was 8.28 µM (BACE1; enzyme activity; inhibitor; FRET).
The EC50 of `CC(N)Cc1c[nH]c2ccc(OCc3cccs3)cc12` (stereo not drawn) is reported as 3.99 µM (HTR1E; G protein activation; agonist; BRET).
For `c1ccc(-c2nnc(CN3CCN(c4ccccc4)CC3)o2)cc1`, the IC50 was 4.79 µM (BACE1; enzyme activity; inhibitor; FRET).
`Cn1cc(-c2cc(C(=O)NN=Cc3cccc([N+](=O)[O-])c3)no2)c2ccccc21` gave an IC50 of over 100 µM (BACE1; enzyme activity; inhibitor; FRET).
